Data set [1] concerns Mycobacterium tuberculosis. Put plainly: Antibacterial activity against replicating form of Mycobacterium tuberculosis MC2 6220 assessed as growth inhibition after 7 days by high-throughput screening assay. In kind it is functional. The following applies: MC2 6220, 168 h. In a few lines: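 Attenuated Mtb mc26220 ΔpanCDΔlysA in 7H9 with glycerol, tyloxapol, OADC, casein amino acids, 240 μg/mL L-lysine, 24 μg/mL pantothenate. Mid-log cells diluted to OD580 0.01 in 384-well plates, compound in DMSO, 7 days at 37 °C, 20% O2, 5% CO2. OD580 read; MIC90 = 90% growth inhibition vs DMSO.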

In data set [2] the test system is Mycobacterium tuberculosis. Put plainly: Antibacterial activity against non-replicating form of Mycobacterium tuberculosis MC2 6220 assessed as growth inhibition after 3 days by high-throughput screening assay. The conditions noted are these: MC2 6220, 72 h. Type of data set: functional. In a few lines:
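Log-phase mc26220 washed in PBS/tyloxapol, resuspended in Sauton's-based NR medium (butyrate, 0.5 mM NaNO2, pH 5.0) at OD580 0.1. Compound exposure 3 days at 37 °C, 1% O2, 5% CO2. Then R medium added (5-fold dilution), 7 days outgrowth at 20% O2. OD580 read; MIC90 = 90% inhibition vs DMSO.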

Data set [3] is described as follows: Cytotoxicity against human HepG2 cells assessed as decrease in ATP signal after 2 days by CellTiter-Glo assay. Type of data set: cell-based. The conditions noted are these: read-out: LD50. In outline:
(§1)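 HepG2 in DMEM with 10% FBS, pyruvate, glutamine, HEPES and nonessential amino acids, seeded 3000 cells/well in 384-well plates. Compound for 2 days at 1% final DMSO. ATP read by CellTiter-Glo luminescence. LD50 = 50% drop in ATP signal vs DMSO. SI = LD50/MIC90 against replicating Mtb.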
A general note: Cellular ATP, detected with luciferase, serves as a proxy for viable cell number.

The nature of data set [4]: Selectivity index, ratio of LD50 for human HepG2 cells to MIC90 for replicating form of Mycobacterium tuberculosis mc'2 6220. Type of data set: toxicity, cell-based. The conditions noted are these: read-out: Selectivity Index. In outline:
as §1

Values after ≈ are worked out from the molar mass of the structure shown.

The results in this text go back to ChEMBL document CHEMBL3259717, “Synthetic calanolides with bactericidal activity against replicating and nonreplicating Mycobacterium tuberculosis” (J Med Chem, 2014).

On to `O=[N+]([O-])C1Cc2ccccc2O1` (configuration not stated), for which the MIC90 in data set [1] and in data set [2] was 0.4 µg/mL (≈ 2.42 µM) each time. The CC50 at 48 h in data set [3] amounted to 3 µg/mL (≈ 18.2 µM). Also, the selectivity ratio in data set [4] is 6.

On to `O=[N+]([O-])c1cc2ccccc2o1`, for which the MIC90 (as a rule, an inhibitory concentration at the 90% level, which refers to growth in some studies and to a panel of isolates in others) was 0.2 µg/mL (≈ 1.23 µM) in data set [1] and above 100 µg/mL in data set [2]. The CC50 at 48 h in data set [3] is 3 µg/mL (≈ 18.4 µM). For the same compound, in data set [4], the selectivity ratio was 16.

Consider `CCCc1cc(=O)oc2c1c(OCCN1CCOCC1)cc1oc([N+](=O)[O-])c(C(C)C)c12`, for which the MIC90 in data set [1] and in data set [2] was above 22 µg/mL each time. Also, the CC50 at 48 h in data set [3] was 22 µg/mL (≈ 49.5 µM). In addition, the selectivity ratio in data set [4] was below 1.

In the case of `CCCc1cc(=O)oc2c3c(cc(OCCN4CCOCC4)c12)OC(C)([N+](=O)[O-])C3O` (racemic), the MIC90 in data set [1] and in data set [2] was 100 µg/mL (≈ 230 µM) in each case. Besides, the CC50 at 48 h in data set [3] was above 100 µg/mL. The selectivity ratio in data set [4] is above 1.

Turning to `CCCc1cc(=O)oc2cc(N3CCN(C(=O)C(C)CC)CC3)c3c(c12)OC(C)(C)C=C3` (configuration not stated), the MIC90 in data set [1] and in data set [2] was above 22 µg/mL each time. Moreover, the CC50 at 48 h in data set [3] is 22 µg/mL (≈ 50.2 µM). In addition, the selectivity ratio in data set [4] is below 1.

As to `CC1(C)C=Cc2c(c3c(CN4CCSCC4)cc(=O)oc3c3cc([N+](=O)[O-])oc23)O1`, the MIC90 in data set [1] and in data set [2] was below 0.3 µg/mL in each case. For the same compound, the CC50 at 48 h in data set [3] came out at 1 µg/mL (≈ 2.33 µM). Besides, the selectivity ratio in data set [4] is above 5.

On to `CCCc1cc(=O)oc2c1c1c(c3oc([N+](=O)[O-])cc32)C=CC(c2ccccc2)O1` (configuration not stated), for which the MIC90 in data set [1] was 20 µg/mL (≈ 49.6 µM); in data set [2] it was 6 µg/mL (≈ 14.9 µM). Moreover, the CC50 at 48 h in data set [3] is 3 µg/mL (≈ 7.44 µM). Besides, the selectivity ratio in data set [4] is 0.1.

For the compound `CCCc1cc(=O)oc2c1c(OCCN1CCCC1)cc1oc([N+](=O)[O-])cc12`, the MIC90 in data set [1] and in data set [2] was below 0.2 µg/mL in each case. The CC50 at 48 h in data set [3] worked out at 1 µg/mL (≈ 2.59 µM). Besides, the selectivity ratio in data set [4] was above 5.

As to `CCCc1cc(=O)oc2cc(N3CCNCC3)c3c(c12)OC(C)(C)C=C3.O=C(O)C(F)(F)F`, the MIC90 is 23 µg/mL in data set [1] and above 23 µg/mL in data set [2]. For the same compound, the CC50 at 48 h in data set [3] was found to be 12 µg/mL. For the same compound, the selectivity ratio in data set [4] was found to be 0.5.

As to `CCCc1cc(=O)oc2cc(N3CCN(C(=O)Nc4ccc(F)c(Cl)c4)CC3)c3c(c12)OC(C)(C)C=C3`, the MIC90 in data set [1] and in data set [2] was above 26 µg/mL in each case. Besides, the CC50 at 48 h in data set [3] was above 26 µg/mL.

As for `CCCc1cc(=O)oc2cc(C#CCO)c3c(c12)OC(C)(C)C=C3`, the MIC90 in data set [1] and in data set [2] was above 16 µg/mL each time. The CC50 at 48 h in data set [3] was above 16 µg/mL.

For the compound `CCCc1cc(=O)oc2c1c(OCCN1CCOCC1)cc1[nH]c([N+](=O)[O-])cc12`, the MIC90 in data set [1] and in data set [2] was above 50 µg/mL each time. Besides, the CC50 at 48 h in data set [3] amounted to 25 µg/mL (≈ 62.3 µM). For the same compound, the selectivity ratio in data set [4] is below 0.5.

Take `CC1(C)C=Cc2c(c3c(CN4CCOCC4)cc(=O)oc3c3cc([N+](=O)[O-])oc23)O1`: the MIC90 in data set [1] and in data set [2] was below 0.2 µg/mL in each case. In data set [3], the CC50 at 48 h was 1 µg/mL (≈ 2.42 µM). The selectivity ratio in data set [4] is above 5.

Consider `Cc1cc(=O)oc2cc(-c3ccc([N+](=O)[O-])o3)c3c(c12)OC(C)(C)C=C3`, for which the MIC90 in data set [1] and in data set [2] was above 18 µg/mL each time. The CC50 at 48 h in data set [3] is above 18 µg/mL.

Take `CCCc1cc(=O)oc2c(C(=O)O)c(O)c3c(c12)OC(C)(C)C=C3`: the MIC90 in data set [1] and in data set [2] was above 17 µg/mL each time. Besides, the CC50 at 48 h in data set [3] was above 17 µg/mL.

Consider `CCCc1cc(=O)oc2cc(N3CCN(C(=O)Nc4ccc(OC)cc4)CC3)c3c(c12)OC(C)(C)C=C3`, for which the MIC90 in data set [1] and in data set [2] was above 25 µg/mL each time. For the same compound, the CC50 at 48 h in data set [3] was above 25 µg/mL.

Turning to `O=C(OCCOc1cc2c(c3oc(=O)c4c(c13)CCCC4)[C@H](O)[C@@H]([N+](=O)[O-])O2)c1cnccn1` (racemic), the MIC90 in data set [1] and in data set [2] was below 1 µg/mL each time. The CC50 at 48 h in data set [3] turned out to be 0.4 µg/mL (≈ 0.852 µM). The selectivity ratio in data set [4] is above 0.3.

Consider `CCCc1cc(=O)oc2cc(C#Cc3ccc(OC)cc3)c3c(c12)OC(C)(C)C=C3`, for which the MIC90 in data set [1] and in data set [2] was above 20 µg/mL in each case. For the same compound, the CC50 at 48 h in data set [3] is above 20 µg/mL.

Take `CCCc1cc(=O)oc2cc(OC(C)C)c3c(c12)OC(C)(C)C=C3`: the MIC90 in data set [1] and in data set [2] was above 16 µg/mL in each case. The CC50 at 48 h in data set [3] is above 16 µg/mL.

Take `CCCc1cc(=O)oc2cc(N3CCN(C(=O)NCc4ccccc4)CC3)c3c(c12)OC(C)(C)C=C3`: the MIC90 in data set [1] and in data set [2] was above 24 µg/mL in each case. The CC50 at 48 h in data set [3] is above 24 µg/mL.

As to `O=c1oc2c3c(cc(OCCN4CCOCC4)c2c2c1CCCC2)O[C@H]([N+](=O)[O-])[C@H]3O` (racemic), the MIC90 in data set [1] and in data set [2] was below 1 µg/mL in each case. In data set [3], the CC50 at 48 h came out at 0.4 µg/mL (≈ 0.925 µM). Besides, the selectivity ratio in data set [4] was above 0.3.

In the case of `CCCc1cc(=O)oc2c(C(=O)N3CCOCC3)c(O)c3c(c12)OC(C)(C)C=C3`, the MIC90 in data set [1] and in data set [2] was above 20 µg/mL in each case. In addition, the CC50 at 48 h in data set [3] is above 20 µg/mL.

For the compound `CCCc1cc(=O)oc2cc(OCCN3CCCC3)c3c(c12)OC(C)(C)C=C3`, the figures for the MIC90 in data set [1] and in data set [2] were 19 µg/mL (≈ 49.5 µM) and above 19 µg/mL, respectively. The CC50 at 48 h in data set [3] came out at 19 µg/mL (≈ 49.5 µM). In addition, in data set [4], the selectivity ratio was 1.

Take `Cc1c(F)c(=O)oc2c1c1c(c3oc([N+](=O)[O-])cc32)C=CC(C)(C)O1`: the MIC90 was below 0.1 µg/mL in data set [1] and 0.2 µg/mL (≈ 0.579 µM) in data set [2]. Also, in data set [3], the CC50 at 48 h is above 50 µg/mL. In data set [4], the selectivity ratio is above 510.

Regarding `Cc1c(F)c(=O)oc2c3c(c4c(c12)OC(C)(C)CC4)O[C@H]([N+](=O)[O-])[C@H]3O` (relative stereo), the MIC90 in data set [1] and in data set [2] was below 0.1 µg/mL in each case. In data set [3], the CC50 at 48 h was found to be 13 µg/mL (≈ 35.6 µM). The selectivity ratio in data set [4] is above 128.

With `CCCc1cc(=O)oc2c3c(cc(OCCOC(=O)c4cnccn4)c12)O[C@H]([N+](=O)[O-])[C@H]3O` (racemic), the MIC90 in data set [1] and in data set [2] was below 1 µg/mL throughout. The CC50 at 48 h in data set [3] is below 1 µg/mL.

`CCCc1cc(=O)oc2cc(C#Cc3ccccn3)c3c(c12)OC(C)(C)C=C3`: the MIC90 in data set [1] and in data set [2] was above 19 µg/mL throughout. The CC50 at 48 h in data set [3] is above 19 µg/mL.

For `CCCc1cc(=O)oc2cc(OCCN3CCOCC3)c3c(c12)OC(C)(C)C=C3`, the MIC90 in data set [1] is 20 µg/mL (≈ 50.1 µM); in data set [2] it was above 20 µg/mL. The CC50 at 48 h in data set [3] was found to be 20 µg/mL (≈ 50.1 µM).

In the case of `CCCc1cc(=O)oc2cc(N3CCN(C(=O)Nc4ccc(C(F)(F)F)cc4)CC3)c3c(c12)OC(C)(C)C=C3`, the MIC90 in data set [1] and in data set [2] was above 27 µg/mL in each case. Moreover, in data set [3], the CC50 at 48 h was above 27 µg/mL.

With `CCCc1cc(=O)oc2cc(N3CCN(C(=O)NC4CCCCC4)CC3)c3c(c12)OC(C)(C)C=C3`, the MIC90 in data set [1] and in data set [2] was above 24 µg/mL each time. Further, in data set [3], the CC50 at 48 h is above 24 µg/mL.

Take `CCCc1cc(=O)oc2c3c(cc(OCCO)c12)O[C@H]([N+](=O)[O-])[C@H]3O` (racemic): the MIC90 in data set [1] and in data set [2] was below 1 µg/mL throughout. Also, in data set [3], the CC50 at 48 h was below 1 µg/mL.

For the compound `CCCCCCCNC(=O)N1CCN(c2cc3oc(=O)cc(CCC)c3c3c2C=CC(C)(C)O3)CC1`, the MIC90 in data set [1] and in data set [2] was above 25 µg/mL throughout. Moreover, in data set [3], the CC50 at 48 h was above 25 µg/mL.
